According to ChEMBL document CHEMBL2424598, “Identification and optimization of pteridinone Toll-like receptor 7 (TLR7) agonists for the oral treatment of viral hepatitis” (J Med Chem, 2013):

How the values were obtained:
Homo sapiens = organism: Homo sapiens; test: Selectivity ratio of MEC for TLR8-mediated TNFalpha production in human PBMC to MEC for TLR7-mediated IFNalpha production in human PBMC
Summary of the method: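 Cryopreserved human PBMCs came from leukapheresis of a single healthy donor selected as a consistent responder. Cells were incubated with compound for 24 h over an eight-point concentration range, and cytokine release was measured. MEC is the lowest concentration giving cytokine levels at least 3-fold above untreated cultures, determined per cytokine.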

[1] = molecular target: T1, Toll-like receptor 7 (Homo sapiens) (UniProt Q9NYK1); test: Agonist activity at TLR7-mediated IFNalpha production in human PBMC assessed as minimum concentration of compound necessary to generate >3 fold of cytokine levels relative to control
T1 sequence (whole entry): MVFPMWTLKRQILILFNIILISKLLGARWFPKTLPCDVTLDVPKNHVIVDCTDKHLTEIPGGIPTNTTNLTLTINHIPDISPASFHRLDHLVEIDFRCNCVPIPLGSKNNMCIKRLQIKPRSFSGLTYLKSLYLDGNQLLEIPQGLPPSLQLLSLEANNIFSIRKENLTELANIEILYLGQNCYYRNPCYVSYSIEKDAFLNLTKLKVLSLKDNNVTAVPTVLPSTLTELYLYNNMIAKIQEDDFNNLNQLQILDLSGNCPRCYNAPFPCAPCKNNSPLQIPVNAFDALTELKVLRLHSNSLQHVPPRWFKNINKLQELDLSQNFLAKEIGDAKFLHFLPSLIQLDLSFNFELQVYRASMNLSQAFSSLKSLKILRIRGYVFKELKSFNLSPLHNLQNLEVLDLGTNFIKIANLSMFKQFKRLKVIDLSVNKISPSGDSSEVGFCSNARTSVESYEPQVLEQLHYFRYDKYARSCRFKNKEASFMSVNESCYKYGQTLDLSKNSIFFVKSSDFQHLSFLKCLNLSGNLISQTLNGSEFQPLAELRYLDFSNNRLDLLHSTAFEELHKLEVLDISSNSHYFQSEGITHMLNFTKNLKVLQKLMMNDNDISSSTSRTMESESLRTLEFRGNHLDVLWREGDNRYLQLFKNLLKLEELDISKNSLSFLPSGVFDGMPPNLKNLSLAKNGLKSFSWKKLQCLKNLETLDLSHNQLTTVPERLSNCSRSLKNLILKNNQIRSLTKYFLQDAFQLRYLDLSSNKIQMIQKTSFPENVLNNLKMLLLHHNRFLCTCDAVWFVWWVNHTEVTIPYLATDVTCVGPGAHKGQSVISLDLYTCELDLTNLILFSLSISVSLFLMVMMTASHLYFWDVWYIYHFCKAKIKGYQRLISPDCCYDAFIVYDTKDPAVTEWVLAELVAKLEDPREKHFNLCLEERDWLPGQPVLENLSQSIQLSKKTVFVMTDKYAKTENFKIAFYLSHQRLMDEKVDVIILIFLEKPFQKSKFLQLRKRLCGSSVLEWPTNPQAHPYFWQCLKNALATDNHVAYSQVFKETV
Summary of the method: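 Cryopreserved PBMCs from leukapheresis of a single healthy human donor, chosen as a consistent, robust responder to TLR7 agonist stimulation. Cells were incubated with compound for 24 h over an eight-point concentration range. Secreted IFN-α was measured to build dose-response curves. MEC was taken as the lowest concentration giving cytokine levels ≥3-fold over untreated control cultures.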

[2] = Lipophilicity, log D of the compound; format: physicochemical; settings: octanol/water

| Ratio (Homo sapiens) | MEC [1] [nM] | logD [2] | SMILES |
| --- | --- | --- | --- |
| 1000 | 10 | – | CCCCNc1nc(N)c2c(n1)N(Cc1cccc(CN3CCCC3)c1)CC(=O)N2 |
| 33 | 3 | – | CCCCOc1nc(N)c2[nH]c(=O)c(=O)n(Cc3cccc(CN4CCCC4)c3)c2n1 |
| 10 | 30 | – | Nc1nc(OCCC2CC2)nc2c1NC(=O)CN2Cc1cccc(CN2CCCC2)c1 |
| 3.3 | 30 | – | CCCCOc1nc(N)c2c(n1)N(Cc1cccc(CN3CCCCC3)c1)CC(=O)N2 |
| 30 | 300 | – | CCCCOc1nc(N)c2c(n1)N(Cc1cccc(CN3CCCC3)c1)C(C)C(=O)N2 (configuration not stated) |
| 10 | 1 | – | CCCCOc1nc(N)c2c(n1)N(Cc1ccc(CN3CCCC3)cc1)CC(=O)N2 |
| 30 | 100 | – | CCCCSc1nc(N)c2c(n1)N(Cc1cccc(CN3CCCC3)c1)CC(=O)N2 |
| 33 | 3 | – | CCC[C@H](C)Oc1nc(N)c2c(n1)N(Cc1cccc(CN3CCCC3)c1)CC(=O)N2 |
| 1000 | 10 | 1 | COCCOc1nc(N)c2c(n1)N(Cc1cccc(CN3CCCC3)c1)CC(=O)N2 |
| 3 | 1000 | – | CCCCOc1nc(N)c2c(n1)N(Cc1cccc(CN3CCCC3)c1)C1(CC1)C(=O)N2 |
| 100 | 10 | – | Nc1nc(OCC2CCOCC2)nc2c1NC(=O)CN2Cc1cccc(CN2CCCC2)c1 |
| 10 | 3 | – | CCCCOc1nc(N)c2c(n1)N(Cc1ccc(-c3cccc(CN4CCCC4)c3)cc1)CC(=O)N2 |
| 3.3 | 300 | – | CCCCOc1nc(N)c2c(n1)N(Cc1cccc(CN3CCOCC3)c1)CC(=O)N2 |
| 0 | 10000 | – | CC(C)COc1nc(N)c2c(n1)N(Cc1cccc(CN3CCCC3)c1)CC(=O)N2 |
| – | 0.03 | – | CCCCOc1nc(N)c2[nH]c(=O)n(Cc3cccc(CN4CCCC4)c3)c2n1 |
| 10 | 300 | – | CCCCOc1cc2c(c(N)n1)NC(=O)CN2Cc1cccc(CN2CCCC2)c1 |
| 30 | 320 | – | CCCCCc1nc(N)c2c(n1)N(Cc1cccc(CN3CCCC3)c1)CC(=O)N2 |
| 30 | 320 | – | CCCCOc1nc(N)c2c(n1)N(C)C(Cc1cccc(CN3CCCC3)c1)C(=O)N2 (configuration not stated) |
| 100 | 100 | – | CCCCOc1nc(N)c2c(n1)N(Cc1ccccc1CN1CCCC1)CC(=O)N2 |
| 100 | 100 | – | CCCCCOc1nc(N)c2c(n1)N(Cc1cccc(CN3CCCC3)c1)CC(=O)N2 |
| 30 | 10 | – | CCC(CC)COc1nc(N)c2c(n1)N(Cc1cccc(CN3CCCC3)c1)CC(=O)N2 |
| – | > 10000 | – | CCCCOc1nc(N)c2c(n1)N(Cc1cccc(CN3CCCC3)c1)CCC(=O)N2 |
| – | > 10000 | – | CCCCOc1nc(N)c2c(n1)NC(Cc1cccc(CN3CCCC3)c1)C(=O)N2 (configuration not stated) |
| 10 | 1000 | – | COCCNc1nc(N)c2c(n1)N(Cc1cccc(CN3CCCC3)c1)CC(=O)N2 |

The next lines start with the molecule.

| SMILES | Ratio (Homo sapiens) | MEC [1] [nM] | logD [2] |
| --- | --- | --- | --- |
| CCCCOc1cc2c([nH]c(=O)c(=O)n2Cc2ccc(-c3ccc(CN4CCCC4)cc3)cc2)c(N)n1 | 3 | 10 | – |
| CCCCOc1cc2c(c(N)n1)NC(=O)CN2Cc1ccc(CN2CCCC2)cc1 | 10 | 30 | – |
| CCCN(C)C(=O)c1nc(N)c2[nH]c(=O)c(=O)n(Cc3cccc(CN4CCCC4)c3)c2n1 | 10 | 1000 | – |
| COCCOc1cc2c(c(N)n1)NC(=O)CN2Cc1ccc(CN2CCCC2)cc1 | 10 | 0.32 | – |
| Nc1nc(OCc2ccccc2)nc2c1NC(=O)CN2Cc1cccc(CN2CCCC2)c1 | 3.3 | 3000 | – |
| CCCCOc1nc(N)c2c(n1)N1Cc3cccc(CN4CCCC4)c3CC1C(=O)N2 (configuration not stated) | 10 | 300 | – |
| CCCCOc1nc(N)c2c(n1)N(Cc1ccc(CCCN3CCCC3)nc1)CC(=O)N2 | 30 | 3 | – |
| CCCCOc1nc(N)c2c(n1)N(Cc1ccc(CN3CCCC3)cc1)C(C)C(=O)N2 (configuration not stated) | 30 | 10 | – |
| CCCCOc1nc(N)c2c(n1)N(C)C(Cc1ccc(CN3CCCC3)cc1)C(=O)N2 (configuration not stated) | 10 | 1000 | – |
| CCCCOc1nc(N)c2c(n1)N(Cc1ccc3c(c1)CCN(C(C)C)C3)CC(=O)N2 | 10 | 3 | – |
| CCCCOc1nc(N)c2c(n1)N(Cc1ccc(-c3ccc(CN4CCCC4)cc3)cc1)CC(=O)N2 | 3.3 | 3 | – |
| CCCCOc1cc2c([nH]c(=O)c(=O)n2Cc2cccc(CN3CCCC3)c2)c(N)n1 | 10 | 30 | – |
| CCCCOc1nc(N)c2c(n1)N(Cc1ccccc1)CC(=O)N2 | 0.3 | – | – |
| Nc1nc(OCC2CCCCC2)nc2c1NC(=O)CN2Cc1cccc(CN2CCCC2)c1 | 3.3 | 3000 | – |
| CCCCOc1cc2c([nH]c(=O)c(=O)n2Cc2ccc(-c3cccc(CN4CCCC4)c3)cc2)c(N)n1 | 3 | 30 | – |
| CCCCNc1nc(N)c2[nH]c(=O)c(=O)n(Cc3cccc(CN4CCCC4)c3)c2n1 | 30 | 3 | – |
| COCCOc1nc(N)c2[nH]c(=O)c(=O)n(Cc3cccc(CN4CCCC4)c3)c2n1 | 3 | 100 | – |
| CCCN(C)C(=O)c1nc(N)c2c(n1)N(Cc1cccc(CN3CCCC3)c1)CC(=O)N2 | 10 | 1000 | – |
| CCCCOc1cc2c([nH]c(=O)c(=O)n2Cc2ccc(CN3CCCC3)cc2)c(N)n1 | 3 | 3 | – |
| CCCCOc1nc(N)c2c(n1)N(Cc1ccc3c(c1)CN(C(C)C)CC3)CC(=O)N2 | 3 | 3 | – |
| CCCCOc1nc(N)c2[nH]c(=O)c(=O)n(Cc3ccc(CN4CCCC4)cc3)c2n1 | 10 | 0.32 | – |
